Compounds with a hit are over-represented: about 2.3% of the library has one in this group of screens.
TRPC6 activator: mouse TRPC6 channel activators, primary screen, cell-based, HEK293, membrane potential dye; B-score at 10 µM; HEK293-TRPC6 membrane potential dye fluorescence; active compounds read high; Short transient receptor potential channel 6 (Mus musculus), Q61143; 0.13% of 310,000 active;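 active = B-score of the integrated fluorescence ratio above library mean plus 3 SD, and starting fluorescence ratio within library mean plus 5 SD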;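 also: higher score means more depolarization so channel activation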
Target sequence (Q61143 whole entry, looked up): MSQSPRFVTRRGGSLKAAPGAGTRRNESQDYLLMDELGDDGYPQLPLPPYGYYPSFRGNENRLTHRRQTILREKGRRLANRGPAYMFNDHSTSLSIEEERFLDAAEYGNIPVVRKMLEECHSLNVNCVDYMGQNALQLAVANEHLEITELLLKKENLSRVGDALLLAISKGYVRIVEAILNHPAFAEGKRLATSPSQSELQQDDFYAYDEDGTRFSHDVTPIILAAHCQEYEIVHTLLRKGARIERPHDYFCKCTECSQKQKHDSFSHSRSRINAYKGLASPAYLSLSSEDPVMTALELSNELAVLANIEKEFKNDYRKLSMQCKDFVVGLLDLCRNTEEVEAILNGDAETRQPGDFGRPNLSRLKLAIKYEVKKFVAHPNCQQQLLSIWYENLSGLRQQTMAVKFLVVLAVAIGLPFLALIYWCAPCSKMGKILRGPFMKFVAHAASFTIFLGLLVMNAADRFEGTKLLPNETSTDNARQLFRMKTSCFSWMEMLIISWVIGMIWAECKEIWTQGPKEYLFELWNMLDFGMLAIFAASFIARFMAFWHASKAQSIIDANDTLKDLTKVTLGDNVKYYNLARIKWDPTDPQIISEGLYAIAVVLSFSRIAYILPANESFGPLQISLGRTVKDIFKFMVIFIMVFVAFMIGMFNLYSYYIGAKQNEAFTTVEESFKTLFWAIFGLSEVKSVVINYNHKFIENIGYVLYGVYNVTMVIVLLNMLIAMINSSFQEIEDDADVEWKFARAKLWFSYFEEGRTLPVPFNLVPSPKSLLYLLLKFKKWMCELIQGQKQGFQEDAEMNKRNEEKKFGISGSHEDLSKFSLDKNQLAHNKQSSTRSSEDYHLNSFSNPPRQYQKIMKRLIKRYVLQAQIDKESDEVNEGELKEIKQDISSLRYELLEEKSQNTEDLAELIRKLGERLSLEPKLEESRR
TRPC4 agonist: activators of mouse TRPC4 channel, primary screen, Fluo4 calcium, HEK293 TRPC4beta/mu-opioid cells. AID 2237, 2010. B-score at 10 µM. 0.49% of 310,000 active. Fluo4 calcium fluorescence; active compounds read high;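 active = B-score above 5 SD of library B-scores, and initial fluorescence ratio not above library mean plus 5 SD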;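 also: positive B-score marks a calcium rise read as TRPC4 activation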
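System – HEK293 cells stably co-expressing mouse TRPC4beta and mu-opioid receptor · Signal – Fluo4 calcium-sensitive dye fluorescence, kinetic, 1 Hz baseline · Benchmarks – buffer (low) and maximal DAMGO (high) · Read-out – B score of integrated fluorescence ratio per well · Incubation – dye loading 45 min room temperature, 110 s kinetic read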
TRPC6 inhibitor: mouse TRPC6 channel inhibitors, primary screen, cell-based, HEK293, membrane potential dye | Short transient receptor potential channel 6 (Mus musculus), Q61143 | ACh-evoked depolarization; active compounds read low | B-score at 10 µM | 1.1% of 310,000 active | AID 2553, 2010;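 active = B-score under library mean minus 3 SD, initial fluorescence not abnormally high, positive integrated signal ratio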;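 also: B-score derived from integrated fluorescence ratio over the kinetic read; more negative B-score means stronger inhibition of depolarization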
TRPC4 inh: inhibitors of mouse TRPC4 channel, primary screen, Fluo4 calcium, HEK293 TRPC4beta/mu-opioid cells. DAMGO-evoked Fluo4 calcium flux; active compounds read low. B-score at 10 µM. 0.39% of 300,000 active;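 active = B-score over 3 SD under the library average, no early fluorescence shift, positive overall ratio signal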
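Material: HEK293 cells with stable TRPC4beta plus mu-opioid receptor expression; probe or stimulus: DAMGO in two steps, submaximal then maximal; technique: Fluo4 calcium fluorescence by kinetic imaging, 5 s 1 Hz baseline; measure: integrated fluorescence ratio relative to baseline, converted to per-well B score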
TRPC4 potent: positive allosteric modulators of TRPC4, primary screen, cell-based, mouse TRPC4beta, HEK293 mu-opioid, Fluo-4 calcium | B-score at 10 µM | 0.42% of 310,000 active | DAMGO EC20, Fluo-4 Ca2+ flux; active compounds read high;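 active = B-score of calcium response area above 5 SD of library B-scores, with initial fluorescence ratio within 5 SD of library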
TRPC4 sel inh 2: second selectivity test of TRPC6 inhibitors: effect on mouse TRPC4; shares compounds with TRPC6 inhibitor; HEK293 TRPC4/MOR, membrane potential dye fluorescence; channel activated by saturating DAMGO dose; inhibition, % at 10 µM; 42% of 920 active; AID 2776;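 active = compounds whose fluorescence signal differed from control wells by over 3 SD, either direction, in both duplicate plates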
TRPC4 spec: mouse TRPC4 modulation by TRPC6 hits, confirmation, selectivity assay for TRPC6 inhibitor project, cell-based, HEK293 TRPC4/mu-opioid, membrane potential dye. shares compounds with TRPC6 inhibitor. membrane potential fluorescence. activity change, negative = inhibition, % at 10 µM. 61% of 920 active;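 active = rise or fall in signal beyond 3 SD of buffer-only wells in both replicate plates, either sign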;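 also: integrated kinetic ratio of fluorescence range over baseline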
HEK293 MPD ctr 2-1: nonspecific membrane potential effects, parental HEK293, confirmation, counter-screen for TRPC6 inhibitor project, cell-based, second counter screen | shares compounds with TRPC6 inhibitor | 31% of 920 active | AID 2779, 2010 | parental HEK293 membrane potential dye fluorescence; maximal acetylcholine challenge after compound addition | signal change vs control, % at 10 µM;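 active = membrane potential signal moving either way by over 3 SD of the maximum-effect control, in both duplicate plates, meaning non-specific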
HEK293 MPD ctr-1: membrane potential modulation in parental HEK293, confirmation, counter-screen for TRPC6 inhibitor project, cell-based; 60% of 920 active; shares compounds with TRPC6 inhibitor; parental HEK293 membrane potential dye fluorescence; membrane potential signal change, % at 10 µM;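 active = membrane potential signal shifting up or down by more than 3 SD of buffer-only wells, on both duplicate plates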
HEK293 MPD ctr-2: parental HEK293 membrane potential modulation, confirmation, counter-screen for TRPC6 modulator project, cell-based; shares compounds with TRPC6 inhibitor; membrane potential dye fluorescence; membrane potential signal change, % at 10 µM; 51% of 2,400 active;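 active = membrane potential signal moves up or down beyond 5 SD from buffer-only wells, on both duplicate plates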
HEK293 MPD ctr 2-2: second counter-screen for TRPC6 modulators: effect in parental HEK293 cells; membrane potential dye fluorescence; after compound, maximal acetylcholine stimulation; inhibition, % at 10 µM; 14% of 2,400 active; AID 488926; shares compounds with TRPC6 inhibitor;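 active = membrane potential signal drops by more than 5 SD from the mean control signal, in both duplicate plates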
TRPC4/MOR mod: TRPC4 modulation by TRPC6 hit compounds, confirmation, selectivity assay for TRPC6 modulator project, cell-based, HEK293 TRPC4/mu-opioid, membrane potential dye, mouse; shares compounds with TRPC6 inhibitor; membrane potential fluorescence; percent change from control (negative = decrease, positive = increase), % at 10 µM; 69% of 2,400 active;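 active = membrane potential signal moved up or down beyond 5 SD of buffer control wells, in both duplicate plates, actives on both sides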
TRPC4/MOR inh 2: second check of whether TRPC6 modulators also affect mouse TRPC4 | shares compounds with TRPC6 inhibitor | HEK293 TRPC4/mu-opioid, membrane potential dye fluorescence; stimulated with maximal-effect DAMGO | inhibition, % at 10 µM | 55% of 2,400 active;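 active = drop in membrane potential signal beyond 5 SD of the control wells in both duplicate plates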;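 also: TRPC4 counter screen for TRPC6 hits run under conditions tuned for TRPC6 not TRPC4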
TRPC6 inh conf: mouse TRPC6 channel inhibitors, confirmation, HEK293 cells, membrane potential dye, duplicate; 43% of 3,300 active; ACh-evoked depolarization; inhibition, % at 10 µM; AID 488960, 2010; shares compounds with TRPC6 inhibitor;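 active = fluorescence ratio falls more than 5 SD below the full-stimulation control mean, in both duplicate runs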;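 also: integrated fluorescence ratio of peak minus minimum over baseline after agonist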
TRPC6 act confirm: mouse TRPC6 channel activators, confirmation, HEK293 cells, membrane potential dye, duplicate. activation, % at 10 µM. AID 488961, 2010. shares compounds with TRPC6 inhibitor. HEK293-TRPC6 membrane potential dye fluorescence, FDSS. 11% of 2,800 active;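 active = ratio signal rise beyond 5 SD above unstimulated control wells' mean, seen in both duplicate runs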
Hits are given with their value; n = inactive; x = no result shown; + = active, no number.

SMILES	TRPC6 activator	TRPC4 agonist	TRPC6 inhibitor	TRPC4 inh	TRPC4 potent	HEK293 MPD ctr-2	HEK293 MPD ctr 2-2	TRPC4/MOR mod	TRPC4/MOR inh 2	TRPC6 inh conf	TRPC6 act confirm	others
COc1cc(CNCc2ccccn2)ccc1OCC(=O)NC1CCCCC1	n	n	n	n	n	x	x	x	x	x	x
CCN(CC)C(=O)CCc1nnc(CCc2c[nH]c3ccccc23)o1	n	n	n	n	n	x	x	x	x	x	x
O=C(O)C1Cc2c([nH]c3ccccc23)C(c2ccc3c(c2)OCO3)N1 (stereo not given)	n	n	n	n	n	x	x	x	x	x	x
CN(C)CCN(C(=O)c1ccc2c(c1)OCCO2)c1nc2c(Cl)cccc2s1	n	n	-7.2	n	n	x	x	x	x	98%	n	TRPC4 sel inh 2=26%;TRPC4 spec=-22%;HEK293 MPD ctr 2-1=n;HEK293 MPD ctr-1=-288%
CCOC(=O)C1CCCN(C(=O)c2ccc(C)c([N+](=O)[O-])c2)C1 (stereo not given)	n	n	-5.8	n	n	n	64%	n	n	54%	n
COc1cc(/C=C/C(=O)NCCN2CCOCC2)cc(OC)c1OC	n	n	n	n	n	x	x	x	x	x	x
CCOC(=O)COc1cccc(C2NC(=O)c3ccccc3O2)c1 (stereo not given)	n	n	n	n	n	x	x	x	x	x	x
CN(CC(=O)Nc1cccc(F)c1)C(=O)c1ccccc1OCC(=O)Nc1cccc(C(F)(F)F)c1	n	n	n	n	n	x	x	x	x	x	x
CCN(CC)C(=O)N1c2ccccc2CC(N(CC)CC)c2ccccc21 (stereo not given)	n	n	-5.2	n	n	220%	n	39%	n	n	x
c1cc2c3c(cccc3c1)NC1(CCC3(CC1)Nc1cccc4cccc(c14)N3)N2	n	n	-6.9	n	n	x	x	x	x	n	n	TRPC4 sel inh 2=n;TRPC4 spec=-22%;HEK293 MPD ctr 2-1=n;HEK293 MPD ctr-1=-240%
CN(CC(=O)NCCc1ccc(F)cc1)Cc1cccc(Cl)c1	n	n	n	n	n	x	x	x	x	x	x
Fc1cccc(CCN2CCNC[C@@H]2Cc2ccccc2)c1	n	n	-5.4	n	n	n	n	n	39%	n	n
COc1ccc(N2CCN(C(=O)C(=O)c3c(C)[nH]c4ccccc34)CC2)cc1	n	n	n	n	n	x	x	x	x	x	x
COCCN(C(=O)Cn1nnc2ccccc21)C(C(=O)NC1CCCC1)c1cccc(OC)c1OC (stereo not given)	n	n	n	n	n	x	x	x	x	x	x
COc1ccc(Br)cc1CNC(=O)CN1C(=O)C(c2ccccc2)Oc2cccnc21 (stereo not given)	n	n	n	n	n	x	x	x	x	x	x
CN1CCN(c2ccc(C(=O)c3ccc(Br)cc3)cc2[N+](=O)[O-])CC1	n	n	-5.9	n	n	n	n	-13%	43%	n	n
CCOc1ccc(OCC(=O)OCC(=O)N(CC(C)C)c2c(N)n(Cc3ccccc3)c(=O)[nH]c2=O)cc1	n	n	n	n	n	x	x	x	x	x	x
CC(OC(=O)/C=C/c1ccc2ccccc2n1)C(=O)NCc1ccccc1 (stereo not given)	n	n	n	n	n	x	x	x	x	x	x
CC1=Nc2ccccc2/C1=C/c1sc(=S)n(-c2cccc(C(=O)O)c2)c1O	55.7	44	n	n	11	+	n	212.0%	n	n	314.0%
O=[N+]([O-])c1ccc(/C=N/Nc2nc(N3CCCCC3)nc(N3CCCCC3)n2)cc1	n	n	-6	n	n	n	n	n	n	n	n
COc1ccc(CCn2c(=N)c(C(=O)NC3CCCC3)cc3c(=O)n4cccc(C)c4nc32)cc1	n	n	-5.3	n	n	-121%	n	-38%	49%	36%	n
COC(=O)c1cccc(CSC(=S)N2CCCC2)c1	13	n	n	n	n	n	n	n	n	x	130%
Cc1cccc(-n2cnc(C(=O)NC3CCCCCC3)c2)n1	n	n	-6.03	n	n	n	n	9.0%	n	n	n
Cc1cccn2c(=O)c3cc(C(=O)NCCc4ccccc4)c(=N)n(CCCn4ccnc4)c3nc12	n	n	-6.2	n	n	n	100%	n	n	n	n
CCOc1ccc(CNc2ccc3c(c2)ncn3C(C)(C)C)cc1	n	n	-8.5	n	n	x	x	x	x	66%	n	TRPC4 sel inh 2=n;TRPC4 spec=n;HEK293 MPD ctr 2-1=n;HEK293 MPD ctr-1=n
Cc1cc(NC(=O)c2ccc3c(c2)C(=O)N(C)C3=O)no1	n	n	-6.08	n	n	-99.0%	n	-19.0%	n	n	n
Cn1c(=O)oc2cc(S(=O)(=O)Nc3ccc4c(c3)OCO4)ccc21	n	n	n	n	n	x	x	x	x	x	x

Source: PubChem BioAssay (Johns Hopkins Ion Channel Center)
